According to ChEMBL document CHEMBL3576774, “Dactylomelane diterpenes from the sea hare Aplysia depilans” (J Nat Prod, 2015):

Tests used:
Type in all cases: functional, cell-based
A549 = test: Cytotoxic activity against human A549 cells assessed as reduction in cell growth incubated for 48 hrs by MTT assay
In short: (§1)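 Monolayers maintained in DMEM with 10% FBS, penicillin/streptomycin at 37 °C, 5% CO2, and passaged at 80–90% confluence. Log-phase cells were seeded at 1 × 10^5 cells/mL and allowed to attach for 24 h. They were then exposed to DMSO-diluted compounds at various concentrations for 48 h. MTT was added at 0.5 mg/mL final for 4 h, dissolved in HCl/2-propanol, and read at 545 nm. Triplicates; IC50 from 3–4 experiments versus untreated control.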

HepG2 = test: Cytotoxic activity against human HepG2 cells assessed as reduction in cell growth incubated for 48 hrs by MTT assay; in short: as §1
MCF7 = test: Cytotoxic activity against human MCF7 cells assessed as reduction in cell growth incubated for 48 hrs by MTT assay; in short: as §1
HeLa = test: Cytotoxic activity against human HeLa cells assessed as reduction in cell growth incubated for 48 hrs by MTT assay; in short: as §1
A-431 = test: Cytotoxic activity against human A431 cells assessed as reduction in cell growth incubated for 48 hrs by MTT assay; conditions: A-431, 48 h; in short: as §1

Compound	IC50 (A549; Homo sapiens, A549, 48 h)	IC50 (HepG2; Homo sapiens, HepG2, 48 h)	IC50 (MCF7; Homo sapiens, MCF7, 48 h)	IC50 (HeLa; Homo sapiens, HeLa, 48 h)	IC50 (A-431)	IC50 (A549; a549)	IC50 (HepG2; hepg2)	IC50 (MCF7; mcf7)	IC50 (HeLa; hela)
C=CC(C)(O)CC[C@@H]1C(=C)CC[C@H](Br)[C@@]1(C)CCC(OC)C(C)(C)O (relative stereo)	> 100 µM	> 100 µM	> 100 µM	> 100 µM	> 100 µM				
C=CC(C)(O)CC[C@@H]1C(=C)CC[C@H](Br)[C@@]1(C)CCC(=O)C(C)C (some centres undefined)	> 100 µM	> 100 µM	> 100 µM	71.4 µM	> 100 µM				
C=CC(C)(O)CC[C@@H]1C(=C)CC[C@H](Br)[C@@]1(C)CCC1OC1(C)C (relative stereo)	> 100 µM	53.8 µM	71.7 µM	57.9 µM	> 100 µM				
CCCCCCCCCCCCCCCCOP(=O)([O-])OCC[N+](C)(C)C [MILTEFOSINE]	8.5 µM	26.3 µM	9.2 µM	16.5 µM	12 µM				
C=CC(C)(O)CC[C@H]1[C@](C)(CCC=C(C)C)[C@@H](Br)CC[C@@]1(C)O (some centres undefined)	> 100 µM	> 100 µM	78 µM	91.7 µM	> 100 µM				
C=CC(C)(O)CC[C@@H]1C(=C)CC[C@H](Br)[C@@]1(C)CCC(O)C(=C)C (relative stereo)	> 100 µM	> 100 µM	> 100 µM	> 100 µM	> 100 µM				
C=CC(C)(O)CC[C@@H]1C(=C)CC[C@H](Br)[C@@]1(C)CCC(Br)C(C)(C)O (relative stereo; 2)						86.9 µM	66.3 µM	60.7 µM	47.4 µM
C=CC(C)(O)CC[C@@H]1C(=C)CC[C@H](Br)[C@@]1(C)CCC(O)C(C)(C)Cl (relative stereo)	94.1 µM	48.7 µM	71.5 µM	61 µM	> 100 µM				
C=CC(C)(O)CC[C@@H]1C(=C)CC[C@H](Br)[C@@]1(C)CCC(O)C(C)(C)O (relative stereo)	> 100 µM	> 100 µM	> 100 µM	> 100 µM	> 100 µM				
C=CC(C)(O)CC[C@@H]1C(=C)CC[C@H](Br)[C@@]1(C)CCC(Br)C(C)(C)O (relative stereo; 3)	> 100 µM	> 100 µM	> 100 µM	91.8 µM	> 100 µM				
